The text below walks through data of ChEMBL document CHEMBL1122788, “Quantitative relationships between alpha-adrenergic activity and binding affinity of alpha-adrenoceptor agonists and antagonists” (J Med Chem, 1984).

Structures can show the parent of a compound that is named as a salt.

System in the first data set: not listed separately
Put plainly: Apparent partion coefficient of compound was evaluated in octanol/buffer at pH of 7.4 at 37 degree Centigrade. In kind it is physicochemical. As to conditions: pH 7.4.
In general, logD refers to the decadic logarithm of the distribution of all forms, ionised or not, between an organic phase and buffer at a given pH. Consider `FC(F)(F)c1ccc(Cl)c(NC2=NCCN2)c1`, for which the logD came to 1.54.

For the compound `c1ccc(C2CC2)c(OCC2=NCCN2)c1` [CIRAZOLINE], the logD was determined as 0.53.

As for `Cc1cc(C(C)(C)C)c(O)c(C)c1CC1=NCCN1` [OXYMETAZOLINE], the pH-dependent lipophilicity (logD) is -0.32.

Another data set deals with T1, Adrenergic receptor alpha-2 (Rattus norvegicus, UniProt P22086+P19328+P22909).
T1 sequence (P22086 whole entry): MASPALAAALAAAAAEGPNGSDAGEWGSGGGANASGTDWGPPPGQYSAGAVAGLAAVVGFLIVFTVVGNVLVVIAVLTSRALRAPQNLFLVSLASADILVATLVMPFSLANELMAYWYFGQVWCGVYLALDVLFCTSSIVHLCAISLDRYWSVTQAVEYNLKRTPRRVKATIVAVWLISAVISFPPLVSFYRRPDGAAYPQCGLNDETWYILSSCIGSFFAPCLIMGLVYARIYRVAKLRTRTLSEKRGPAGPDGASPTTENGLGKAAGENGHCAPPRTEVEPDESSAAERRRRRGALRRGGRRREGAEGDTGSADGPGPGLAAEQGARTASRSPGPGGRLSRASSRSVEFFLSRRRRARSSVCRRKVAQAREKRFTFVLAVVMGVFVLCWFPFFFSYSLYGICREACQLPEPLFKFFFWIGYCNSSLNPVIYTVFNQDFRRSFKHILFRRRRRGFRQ
T1 sequence (P19328 whole entry): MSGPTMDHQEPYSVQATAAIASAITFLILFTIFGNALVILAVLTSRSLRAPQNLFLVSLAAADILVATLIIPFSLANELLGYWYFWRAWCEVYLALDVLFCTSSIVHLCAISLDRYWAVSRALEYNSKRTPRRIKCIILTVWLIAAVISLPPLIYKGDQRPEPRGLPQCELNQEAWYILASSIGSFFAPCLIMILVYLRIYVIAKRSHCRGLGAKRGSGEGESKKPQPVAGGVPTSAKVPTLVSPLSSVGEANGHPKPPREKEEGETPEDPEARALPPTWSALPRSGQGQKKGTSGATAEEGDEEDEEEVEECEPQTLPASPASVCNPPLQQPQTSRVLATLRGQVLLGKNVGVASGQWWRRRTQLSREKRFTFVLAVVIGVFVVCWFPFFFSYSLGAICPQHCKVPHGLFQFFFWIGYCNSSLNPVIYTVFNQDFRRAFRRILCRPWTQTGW
T1 sequence (P22909 whole entry): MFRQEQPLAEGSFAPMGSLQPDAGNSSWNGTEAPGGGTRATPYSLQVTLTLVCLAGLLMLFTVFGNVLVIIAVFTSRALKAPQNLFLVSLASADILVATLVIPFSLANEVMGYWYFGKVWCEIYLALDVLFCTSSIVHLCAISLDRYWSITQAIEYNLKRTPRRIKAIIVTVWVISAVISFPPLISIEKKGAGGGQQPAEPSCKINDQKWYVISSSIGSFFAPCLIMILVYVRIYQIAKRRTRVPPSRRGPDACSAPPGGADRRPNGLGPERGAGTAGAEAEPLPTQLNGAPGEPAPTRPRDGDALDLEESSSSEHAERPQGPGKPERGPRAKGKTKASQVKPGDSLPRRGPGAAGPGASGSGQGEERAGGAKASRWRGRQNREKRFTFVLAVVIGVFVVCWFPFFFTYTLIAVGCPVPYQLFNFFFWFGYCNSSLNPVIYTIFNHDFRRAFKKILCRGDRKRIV
Put plainly: 50% inhibition of specific [3H]clonidine binding (0.4 nM) to Alpha-2 adrenergic receptors in rat isolated brain membranes. In kind it is cell membranes, Membrane.
Conditions: not given
The essentials:
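Whole rat brain (minus cerebellum) from male Wistar rats (200–250 g), homogenized in ice-cold 50 mM Tris-HCl pH 7.7 and washed twice at 50000g. Bound ligand was collected by rapid filtration and counted. IC50 was derived by log-probit analysis.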
By IC50 is commonly meant the concentration at which inhibition is half-maximal. On to `CCCN(CCC)C1CCc2c(ccc(O)c2O)C1` (stereo not drawn), for which the half-maximal inhibitory concentration (IC50) came out at 0.08 µM. This counts as double-digit nanomolar.

Compound `CN(C)C1CCc2c(ccc(O)c2O)C1` (stereo not drawn) came in with a half-inhibitory concentration (IC50) of 0.017 µM. Against the preceding compound, the IC50 is about 4.7-fold lower.

For the compound `CCCN(CCC)C1CCc2cc(O)c(O)cc2C1` (stereo not drawn), the concentration for half-maximal inhibition (IC50) was determined as 0.087 µM.

With `CCCN(CCC)C1CCc2ccc(O)cc2C1` (stereo not drawn), the 50% inhibitory concentration (IC50) stood at 1.2 µM.

`CCCN(CCC)C1CCc2c(O)cccc2C1` (stereo not drawn) [5-OH-DPAT]: the half-maximal inhibitory concentration (IC50) turned out to be 0.85 µM.

`CNCC(O)c1cccc(NS(C)(=O)=O)c1` (stereo not drawn) [AMIDEPHRINE MESYLATE] displayed an IC50 of 1.9 µM.

Another data set concerns the target T1, Adrenergic receptor alpha-2. Put plainly: Binding affinity against Alpha-2 adrenergic receptor is the ability to inhibit the specific [3H]-clonidine binding (0.4 nM) to rat isolated brain membranes by 50% was reported; 5.9*10e-8. In kind it is tissue-based, Membrane.
Conditions: not given
Turning to `c1ccc(C2CC2)c(OCC2=NCCN2)c1` [CIRAZOLINE], the IC50 was determined as 0.059 µM. In other words, the double-digit nanomolar range.

For another data set the target is unchanged. Put plainly: Binding affinity against alpha-2 adrenergic receptor is the ability to inhibit the specific [3H]clonidine binding (0.4 nM) to rat isolated brain membranes by 50% was reported. Set-up: species or system Membrane.
Conditions: not given
An outline of the steps: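 Whole rat brain (minus cerebellum) from male Wistar rats (200–250 g), homogenized in ice-cold 50 mM Tris-HCl pH 7.7 and washed twice at 50000g. […] Bound ligand was collected by rapid filtration and counted. IC50 was derived by log-probit analysis.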
Regarding `FC(F)(F)c1ccc(Cl)c(NC2=NCCN2)c1`, the half-inhibitory concentration (IC50) was 0.15 µM.

For the next data set, the target named is T2, Adrenergic receptor alpha-1 (Rattus norvegicus, UniProt P15823+P23944+P43140).
T2 sequence (P15823 whole entry): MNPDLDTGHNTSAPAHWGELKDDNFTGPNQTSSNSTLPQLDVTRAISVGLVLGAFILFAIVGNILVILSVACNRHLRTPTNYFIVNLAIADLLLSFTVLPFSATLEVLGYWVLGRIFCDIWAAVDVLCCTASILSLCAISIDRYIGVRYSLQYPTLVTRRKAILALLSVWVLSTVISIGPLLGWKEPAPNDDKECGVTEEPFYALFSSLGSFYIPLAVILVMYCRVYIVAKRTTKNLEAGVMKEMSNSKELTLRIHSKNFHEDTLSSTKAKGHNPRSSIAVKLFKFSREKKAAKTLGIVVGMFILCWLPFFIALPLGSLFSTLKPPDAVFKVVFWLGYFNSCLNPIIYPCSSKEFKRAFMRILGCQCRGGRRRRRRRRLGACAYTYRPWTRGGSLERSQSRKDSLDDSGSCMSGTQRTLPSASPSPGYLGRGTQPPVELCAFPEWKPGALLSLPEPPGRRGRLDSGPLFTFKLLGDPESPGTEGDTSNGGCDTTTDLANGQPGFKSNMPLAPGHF
T2 sequence (P23944 whole entry): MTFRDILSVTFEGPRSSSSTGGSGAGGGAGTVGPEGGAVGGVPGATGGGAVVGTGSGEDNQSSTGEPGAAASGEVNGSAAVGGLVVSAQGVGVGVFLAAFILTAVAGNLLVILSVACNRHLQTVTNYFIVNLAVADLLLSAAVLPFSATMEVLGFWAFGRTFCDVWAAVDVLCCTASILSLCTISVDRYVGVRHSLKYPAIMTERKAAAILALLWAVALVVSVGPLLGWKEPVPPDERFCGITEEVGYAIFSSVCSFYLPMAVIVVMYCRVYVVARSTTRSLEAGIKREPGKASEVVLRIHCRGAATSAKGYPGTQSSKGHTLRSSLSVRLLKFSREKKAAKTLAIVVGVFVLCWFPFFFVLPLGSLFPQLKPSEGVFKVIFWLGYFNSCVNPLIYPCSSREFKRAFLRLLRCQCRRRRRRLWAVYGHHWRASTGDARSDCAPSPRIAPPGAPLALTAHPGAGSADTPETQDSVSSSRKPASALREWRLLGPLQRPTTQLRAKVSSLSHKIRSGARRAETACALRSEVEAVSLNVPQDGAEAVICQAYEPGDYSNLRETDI
T2 sequence (P43140 whole entry): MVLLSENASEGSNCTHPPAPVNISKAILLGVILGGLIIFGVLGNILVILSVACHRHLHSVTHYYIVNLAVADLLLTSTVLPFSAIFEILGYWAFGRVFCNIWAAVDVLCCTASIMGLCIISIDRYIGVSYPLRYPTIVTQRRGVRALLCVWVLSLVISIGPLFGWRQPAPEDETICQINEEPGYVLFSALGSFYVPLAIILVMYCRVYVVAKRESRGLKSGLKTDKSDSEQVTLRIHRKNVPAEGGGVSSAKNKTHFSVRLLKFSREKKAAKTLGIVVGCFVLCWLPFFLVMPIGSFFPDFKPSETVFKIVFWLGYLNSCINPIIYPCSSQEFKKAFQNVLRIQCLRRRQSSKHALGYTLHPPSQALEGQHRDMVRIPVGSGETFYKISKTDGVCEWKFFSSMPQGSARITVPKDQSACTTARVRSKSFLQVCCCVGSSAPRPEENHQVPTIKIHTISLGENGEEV
Put plainly: Binding affinity against alpha-1 adrenergic receptor is the ability to inhibit the specific [3H]prazosin binding (0.2 nM) to rat isolated brain membranes by 50% was reported; 8.9*10e-7. In kind it is tissue-based, Membrane.
Conditions: not given
`c1ccc(C2CC2)c(OCC2=NCCN2)c1` [CIRAZOLINE] yielded an IC50 of 0.89 µM.

A further data set has as its system Rattus norvegicus. Put plainly: Hypertensive activity (increase in arterial pressure to 60 mmHg)) after i.v. administration to pithed rats.
Conditions: not given
Consider `FC(F)(F)c1ccc(Cl)c(NC2=NCCN2)c1`, for which the pC60 amounted to 1.21 uM kg-1.

Turning to `CCCN(CCC)C1CCc2c(ccc(O)c2O)C1` (stereo not drawn), the pC60 stood at 0.54 uM kg-1.

As to `CN(C)C1CCc2c(ccc(O)c2O)C1` (stereo not drawn), the pC60 is reported as 1.2 uM kg-1.

Compound `CCCN(CCC)C1CCc2cc(O)c(O)cc2C1` (stereo not drawn) gave a pC60 of 0.36 uM kg-1.

As to `CCCN(CCC)C1CCc2ccc(O)cc2C1` (stereo not drawn), the pC60 was -0.09 uM kg-1.

As to `CCCN(CCC)C1CCc2c(O)cccc2C1` (stereo not drawn) [5-OH-DPAT], the pC60 was -0.13 uM kg-1.

`CNCC(O)c1cccc(NS(C)(=O)=O)c1` (stereo not drawn) [AMIDEPHRINE MESYLATE] registered a pC60 of 1.36 uM kg-1.

Compound `c1ccc(C2CC2)c(OCC2=NCCN2)c1` [CIRAZOLINE] showed a pC60 of 2.36 uM kg-1.

Compound `Cc1cc(C(C)(C)C)c(O)c(C)c1CC1=NCCN1` [OXYMETAZOLINE] showed a pC60 of 2.24 uM kg-1.

The target in a further data set is T2, Adrenergic receptor alpha-1. Description: Binding affinity against alpha-1 adrenergic receptor is the ability to inhibit the specific [3H]prazosin binding (0.2 nM) to rat isolated brain membranes by 50% was reported.
Conditions: not given
Take `FC(F)(F)c1ccc(Cl)c(NC2=NCCN2)c1`: the IC50 stood at 0.47 µM.

For the compound `CCCN(CCC)C1CCc2c(ccc(O)c2O)C1` (stereo not drawn), the IC50 amounted to 15 µM.

In the case of `CN(C)C1CCc2c(ccc(O)c2O)C1` (stereo not drawn), the IC50 came to 39 µM.

In turn, `CCCN(CCC)C1CCc2cc(O)c(O)cc2C1` (stereo not drawn) displayed an IC50 of 24 µM. This IC50 is about 1.6-fold lower than that of the compound before.

`CCCN(CCC)C1CCc2ccc(O)cc2C1` (stereo not drawn) registered a concentration for half-maximal inhibition (IC50) of 18 µM.

`CCCN(CCC)C1CCc2c(O)cccc2C1` (stereo not drawn) [5-OH-DPAT] yielded a concentration for half-maximal inhibition (IC50) of 18 µM.

The compound `CNCC(O)c1cccc(NS(C)(=O)=O)c1` (stereo not drawn) [AMIDEPHRINE MESYLATE] came in with an IC50 of 40 µM.
